Broadly, the EC50 is the concentration at which the effect is half-maximal. Broadly, the IC50 is the midpoint of a concentration-inhibition curve.

Each structure is given as a SMILES string.

Assay [1] can be described thus: Antioxidant activity assessed as ABTS radical scavenging activity. Format: functional. In a few lines: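 ABTS radical cation generated from 7.5 mM ABTS with 2.5 mM […], then diluted. Various concentrations of vehicle, test agents or Trolox (positive control) were mixed with an equal volume of the diluted radical solution for 6 min. Remaining radical was read as absorbance at 734 nm. EC50 calculated, mean ± SD (n=6).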

The nature of assay [2]: Antiplatelet activity against citreated rabbit platelet assessed as inhibition of 9,11-dideoxy-11 alpha, 9 alpha epoxy-methanoprostaglandin F2alpha-induced platelet aggregation. The format is functional, cell-based. The settings on record: Oryctolagus cuniculus. A digest of the protocol:
(§1)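 Washed platelets from fresh rabbit blood, preincubated 2 min at 37 °C with various compound concentrations or 0.5% DMSO (control), then challenged with arachidonic acid or U46619. Turbidimetric aggregation: platelet suspension set as 0% and platelet-free Tyrode solution as 100%. Inhibition % = [1 − sample/control aggregation] × 100. IC50 reported as mean ± SD (n=4).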

A short description of assay [3]: Antiplatelet activity against citreated rabbit platelet assessed as arachidonic acid-induced platelet aggregation. Format: functional, cell-based. The settings on record: Oryctolagus cuniculus. In a few lines: as §1

Consider `Oc1ccc([C@H]2Oc3cc(O)cc(/C=C/c4ccc5c(c4)[C@H](c4cc(O)cc6c4[C@H](c4cc(O)cc(O)c4)[C@@H](c4ccc(O)cc4)O6)[C@H](c4ccc(O)cc4)O5)c3[C@@H]2c2cc(O)cc(O)c2)cc1`, for which the EC50 in assay [1] turned out to be 4.8 µM. In addition, the figures for the IC50 in assay [2] and in assay [3] were 3.9 µM and 5.7 µM, respectively.
The corresponding values for `O=Cc1ccc2c(c1)C(c1cc(O)cc3c1[C@H](c1cc(O)cc(O)c1)[C@@H](c1ccc(O)cc1)O3)[C@H](c1ccc(O)cc1)O2` (some centres undefined) are 4.4 µM, 3.1 µM and 7 µM.
As for `Oc1ccc(/C=C/c2cc(O)cc3c2[C@H](c2cc(O)cc(O)c2)[C@@H](c2ccc(O)cc2)O3)cc1`, in assay [1], the EC50 came to 2.8 µM. For the same compound, the IC50 in assay [2] and in assay [3] was over 100 µM throughout.
In the case of `Oc1ccc([C@@H]2c3c(O)cc4c5c3[C@@H]([C@@H](c3ccc(O)cc3)c3c(O)cc(O)cc3[C@@H]5[C@@H](c3ccc(O)cc3)O4)[C@H]2c2cc(O)cc(O)c2)cc1` [AMPELOPSIN C], the concentration for a half-maximal effect (EC50) in assay [1] came to 5.4 µM. For the same compound, the IC50 came to 5.9 µM in assay [2] and 8.1 µM in assay [3].
For `CC(=O)Oc1ccccc1C(=O)O` [ASPIRIN], in assay [3], the IC50 stood at 32.7 µM.
Take `Oc1ccc(/C=C/c2cc(O)cc3c2[C@@H](c2cc(O)cc4c2[C@H](c2cc(O)cc5c2[C@@H](c2cc(O)cc(O)c2)[C@H](c2ccc(O)cc2)O5)[C@@H](c2ccc(O)cc2)O4)[C@H](c2ccc(O)cc2)O3)cc1` [MIYABENOL A]: the 50% effective concentration (EC50) in assay [1] came to 6.6 µM. Also, the results for the concentration for half-maximal inhibition (IC50) in assay [2] and in assay [3] were 7.5 µM and 9 µM, respectively.
In the case of `Cc1c(C)c2c(c(C)c1O)CCC(C)(C(=O)O)O2` (centres undefined) [TROLOX], in assay [1], the concentration giving a half-maximal response (EC50) amounted to 28.4 µM.
As to `Oc1ccc([C@H]2c3c(O)cc(O)cc3[C@H]3c4c(cc(O)cc4[C@@H]2c2cc(/C=C/c4cc(O)cc5c4[C@H](c4cc(O)cc(O)c4)[C@@H](c4ccc(O)cc4)O5)ccc2O)O[C@@H]3c2ccc(O)cc2)cc1` [VITISIN A], the EC50 in assay [1] turned out to be 13.8 µM. In addition, the 50% inhibitory concentration (IC50) in assay [2] was 13.3 µM; in assay [3] it was 10.3 µM.
For the compound `O=Cc1ccc(O)c([C@H]2c3cc(O)cc4c3[C@H](c3cc(O)cc(O)c3[C@@H]2c2ccc(O)cc2)[C@@H](c2ccc(O)cc2)O4)c1` [VITISINOL B], the half-maximal effective concentration (EC50) in assay [1] is 3.6 µM. The IC50 in assay [2] was 7.8 µM; in assay [3], over 100 µM.
On the same counts, the results for `O=C1C=C(/C=C/c2ccc(O)cc2)C[C@@H](c2cc(O)cc(O)c2)[C@H](c2ccc(O)cc2)C1` [VITISINOL C] are 4.5 µM, 10.5 µM and 13.4 µM.
For `O=C1C=C(/C=C/c2ccc(O)cc2)[C@H]2C(=O)[C@@H]1[C@H](c1ccc(O)cc1)[C@H]2c1cc(O)cc(O)c1` [VITISINOL D], in assay [1], the EC50 was found to be 4.1 µM. Moreover, the IC50 in assay [2] is 5.7 µM; in assay [3] it was 15 µM.

These data come from ChEMBL document CHEMBL1142581, “Resveratrol derivatives from the roots of Vitis thunbergii” (J Nat Prod, 2005).
